Results from ChEMBL document CHEMBL1938372, “Design and synthesis of conformationally constrained inhibitors of non-nucleoside reverse transcriptase” (J Med Chem, 2011).
Active and inactive are the calls of the source. No cut-off for these calls is given here.

Tests used:
[1] = test system: Human immunodeficiency virus; test: Antiviral activity against Human immunodeficiency virus harboring reverse transcriptase K101E/G190A double mutant assessed as inhibition of viral replication; type: functional, organism-based
Method in brief: (§1)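 Phenosense cell culture assay against a panel of clinically derived RT mutant viruses in the presence of 10% FBS. IC50 is the compound concentration blocking 50% of viral replication. Each value is the average of two determinations.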

Canis familiaris [2] = test: Dose normalised AUC in Beagle dog at 10 mg/kg, po by LC-MS analysis; type: ADME, organism-based, Canis lupus familiaris; design: dose 10 mg/kg, route oral; details: in vivo
Method in brief: (§2)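 PK in Sprague-Dawley rats (iv solution in DMSO via an indwelling jugular cannula, or oral suspension in aqueous methylcellulose/Methocel) and beagle dogs (iv and oral given crossover, same vehicles). Plasma levels by LC-MS. F from oral versus iv dose-normalized AUC. Average of at least two animals; rat values within 25% of the mean.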

[3] = test system: Human immunodeficiency virus; test: Antiviral activity against wild type Human immunodeficiency virus assessed as inhibition of viral replication; type: functional, organism-based
[4] = test system: Human immunodeficiency virus; test: Antiviral activity against Human immunodeficiency virus harboring reverse transcriptase K103N/Y181C/G190A triple mutant assessed as inhibition of viral replication; type: functional, organism-based; method in brief: as §1
[5] = test system: Human immunodeficiency virus; test: Antiviral activity against Human immunodeficiency virus harboring reverse transcriptase Y188L mutant assessed as inhibition of viral replication; type: functional, organism-based; method in brief: as §1
Rattus norvegicus = test: Dose normalised AUC in Sprague-Dawley rat at 10 mg/kg, po by LC-MS analysis; type: ADME, organism-based; design: dose 10 mg/kg, route oral; details: in vivo; method in brief: as §2
[6] = test system: Human immunodeficiency virus; test: Antiviral activity against Human immunodeficiency virus harboring reverse transcriptase Y181C mutant assessed as inhibition of viral replication; type: functional, organism-based; method in brief: as §1
[7] = test system: Human immunodeficiency virus; test: Antiviral activity against Human immunodeficiency virus harboring reverse transcriptase K103N mutant assessed as inhibition of viral replication; type: functional, organism-based; method in brief: as §1
[8] = test system: Human immunodeficiency virus; test: Antiviral activity against multidrug-resistant Human immunodeficiency virus assessed as inhibition of viral replication; type: functional, organism-based; method in brief: as §1
[9] = test system: Human immunodeficiency virus; test: Antiviral activity against Human immunodeficiency virus harboring reverse transcriptase K103N/P225H double mutant assessed as inhibition of viral replication; type: functional, organism-based; method in brief: as §1
[10] = test system: Human immunodeficiency virus; test: Antiviral activity against Human immunodeficiency virus harboring reverse transcriptase L100l/K103N/P225P/H triple mutant assessed as inhibition of viral replication; type: functional, organism-based; method in brief: as §1
[11] = test system: Human immunodeficiency virus; test: Antiviral activity against Human immunodeficiency virus harboring reverse transcriptase L100l mutant assessed as inhibition of viral replication; type: functional, organism-based; method in brief: as §1
[12] = test system: Human immunodeficiency virus; test: Antiviral activity against Human immunodeficiency virus expressing wild type reverse transcriptase infected in human MT4 cells by p24 antigen assay in the presence of 10% FBS; type: functional; details: Human immunodeficiency virus 1, MT4; read-out: CIC95
Method in brief: (§3)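 MT-4 human T-lymphoid cells in RPMI 1640 with either 10% FBS or 50% NHS; CIC95 taken as the concentration inhibiting virus spread/replication by >95%. Geometric mean of at least two determinations, individual values within 2-fold; SEM given when ≥3 determinations.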

[13] = test system: Human immunodeficiency virus; test: Antiviral activity against Human immunodeficiency virus harboring reverse transcriptase G190S mutant assessed as inhibition of viral replication; type: functional, organism-based; method in brief: as §1
[14] = test system: Human immunodeficiency virus; test: Antiviral activity against Human immunodeficiency virus expressing reverse transcriptase K103N mutant infected in human MT4 cells by p24 antigen assay in the presence of 10% FBS; type: functional; details: Human immunodeficiency virus 1, MT4; read-out: CIC95
Method in brief: (§4)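 Antiviral spread assay in MT-4 human T-lymphoid cells kept in RPMI 1640 with 10% FBS. Value is the CIC95, the concentration inhibiting virus replication by >95%. Reported as the geometric mean of at least two determinations, all within 2-fold of the mean. Cytotoxicity was checked up to the assay upper limit of 8.3 μM.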

[15] = test system: Human immunodeficiency virus; test: Antiviral activity against Human immunodeficiency virus harboring reverse transcriptase K101E/Y181C/G190A triple mutant assessed as inhibition of viral replication; type: functional, organism-based; method in brief: as §1
MT4 = test: Cytotoxicity against human MT4 cells up to 8.3 uM; type: cell-based
Method in brief: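 MT-4 cells in RPMI 1640 with 10% FBS or 50% NHS, run alongside the antiviral CIC95 assay; cytotoxicity checked up to the assay upper limit of 8.3 μM.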

[16] = test system: Human immunodeficiency virus; test: Antiviral activity against Human immunodeficiency virus harboring reverse transcriptase V106A/G190A/F227L triple mutant assessed as inhibition of viral replication; type: functional, organism-based; method in brief: as §1
[17] = Inhibition of Human immunodeficiency virus reverse transcriptase by SPA assay
[18] = test system: Human immunodeficiency virus; test: Antiviral activity against Human immunodeficiency virus expressing wild type reverse transcriptase infected in human MT4 cells by p24 antigen assay in the presence of 50% normal human serum; type: functional; details: Human immunodeficiency virus 1, MT4; read-out: CIC95; method in brief: as §3
[19] = test system: Human immunodeficiency virus; test: Antiviral activity against Human immunodeficiency virus harboring reverse transcriptase G190A mutant assessed as inhibition of viral replication; type: functional, organism-based; method in brief: as §1
[20] = test system: Human immunodeficiency virus; test: Antiviral activity against Human immunodeficiency virus expressing reverse transcriptase Y181C mutant infected in human MT4 cells by p24 antigen assay in the presence of 10% FBS; type: functional; details: Human immunodeficiency virus 1, MT4; read-out: CIC95; method in brief: as §4
[21] = biological target: Human immunodeficiency virus type 1 reverse transcriptase (Human immunodeficiency virus 1, UniProt Q72547, K103N); test: Inhibition of Human immunodeficiency virus reverse transcriptase K103N mutant by SPA assay
Method in brief: (§5)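 Recombinant HIV-1 RT polymerase scintillation proximity assay run with mutant enzyme, reported as Ki (nM). Values are geometric means of at least two determinations, each within 2-fold of the mean; SEM is given where there were ≥3 determinations.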

[22] = biological target: Human immunodeficiency virus type 1 reverse transcriptase (Human immunodeficiency virus 1, UniProt Q72547, Y181C); test: Inhibition of Human immunodeficiency virus reverse transcriptase Y181C mutant by SPA assay; method in brief: as §5
[23] = Plasma clearance in Beagle dog at 2 mg/kg, po and 1 mg/kg, iv; type: ADME, organism-based, Canis lupus familiaris; method in brief: as §2
[24] = Solubility of the compound in water at pH 2; type: physicochemical
Method in brief: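 Water solubility of the solid compound measured at pH 2 and at pH 7.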

[25] = Half life in Beagle dog at 2 mg/kg, po and 1 mg/kg, iv; type: ADME, organism-based, Canis lupus familiaris; details: in vivo; method in brief: as §2
[26] = Volume of distribution in Beagle dog at 2 mg/kg, po and 1 mg/kg, iv; type: ADME, organism-based, Canis lupus familiaris; details: in vivo; method in brief: as §2
[27] = Plasma clearance in Sprague-Dawley rat at 10 mg/kg, po and 2 mg/kg, iv; type: ADME, organism-based; method in brief: as §2
[28] = Bioavailability in Beagle dog at 2 mg/kg, po and 1 mg/kg, iv; type: ADME, organism-based, Canis lupus familiaris; details: in vivo; method in brief: as §2
[29] = Bioavailability in Sprague-Dawley rat at 10 mg/kg, po and 2 mg/kg, iv; type: ADME, organism-based; details: in vivo; method in brief: as §2
[30] = Volume of distribution in Sprague-Dawley rat at 10 mg/kg, po and 2 mg/kg, iv; type: ADME, organism-based; details: in vivo; method in brief: as §2
[31] = Half life in Sprague-Dawley rat at 10 mg/kg, po and 2 mg/kg, iv; type: ADME, organism-based; details: in vivo; method in brief: as §2
Canis familiaris [32] = test: Dose normalised AUC in Beagle dog at 2 mg/kg, po by LC-MS analysis; type: ADME, organism-based, Canis lupus familiaris; design: dose 2 mg/kg, route oral; details: in vivo; method in brief: as §2
Canis familiaris [33] = test: Dose normalised AUC in Beagle dog at 1 mg/kg, po by LC-MS analysis; type: ADME, organism-based, Canis lupus familiaris; design: dose 1 mg/kg, route oral; details: in vivo; method in brief: as §2
[34] = Bioavailability in Beagle dog at 1 mg/kg, po and 0.25 mg/kg, iv; type: ADME, organism-based, Canis lupus familiaris; details: in vivo; method in brief: as §2

Structure (SMILES): N#Cc1cc(Cl)cc(Oc2cc(OCc3n[nH]c4nc(N)ccc34)ccc2Cl)c1
- inhibition [1]: Active
- AUC/dose (Canis familiaris [2]): 3.1 µM·h
- inhibition [3]: Active
- inhibition [4]: Active
- inhibition [5]: inactive
- AUC/dose (Rattus norvegicus): 2.3 µM·h
- inhibition [6]: Active
- inhibition [7]: Active
- inhibition [8]: Active
- inhibition [9]: Active
- inhibition [10]: Active
- inhibition [11]: Active
- IC95 [12]: 4.9 nM
- inhibition [13]: Active
- IC95 [14]: 12 nM
- inhibition [15]: Active
- Activity (MT4): Non-toxic
- inhibition [16]: inactive
- Ki [17]: 0.2 nM
- IC95 [18]: 26 nM
- inhibition [19]: Active
- IC95 [20]: 27 nM

Structure (SMILES): NCc1cc(Cl)cc(Oc2c(Cl)ccc3c2nnn3Cc2n[nH]c3ncccc23)c1Cl
- IC95 [12]: 57 nM
- IC95 [14]: 232 nM
- Activity (MT4): Non-toxic
- IC95 [18]: 281 nM
- IC95 [20]: 418 nM

Structure (SMILES): N#Cc1cc(Cl)cc(Oc2c(Cl)ccc3c2[nH]c(=O)n3Cc2n[nH]c3ncccc23)c1
- Ki [21]: > 600 nM
- IC95 [12]: > 833 nM
- Ki [22]: > 300 nM
- Activity (MT4): Non-toxic
- Ki [17]: > 300 nM
- IC95 [18]: > 833 nM

Structure (SMILES): N#Cc1cc(Cl)cc(Oc2c(Cl)ccc3c2cnn3Cc2n[nH]c3ncccc23)c1 [MK-6186]
- inhibition [1]: Active
- clearance [23]: 6.1 mL/min/kg
- inhibition [3]: Active
- inhibition [4]: Active
- solubility [24]: < 0.1 µg/mL
- inhibition [5]: inactive
- half-life [25]: 12.8 h
- Vd [26]: 6 L/kg
- AUC/dose (Rattus norvegicus): 1.6 µM·h
- inhibition [6]: Active
- inhibition [7]: Active
- clearance [27]: 18 mL/min/kg
- bioavailability [28]: 48%
- inhibition [8]: Active
- bioavailability [29]: 76%
- inhibition [9]: Active
- inhibition [10]: Active
- Ki [21]: 0.58 nM
- Vd [30]: 10.5 L/kg
- inhibition [11]: Active
- IC95 [12]: 11 nM
- Ki [22]: 0.6 nM
- half-life [31]: 7.6 h
- AUC/dose (Canis familiaris [32]): 2.3 µM·h
- inhibition [13]: Active
- IC95 [14]: 15 nM
- inhibition [15]: Active
- Activity (MT4): Non-toxic
- inhibition [16]: inactive
- Ki [17]: 0.34 nM
- IC95 [18]: 64 nM
- inhibition [19]: Active
- IC95 [20]: 58 nM

Structure (SMILES): Cc1nc2c(Oc3cc(Cl)cc(C#N)c3)c(Cl)ccc2n1Cc1n[nH]c2ncccc12
- Ki [21]: > 600 nM
- IC95 [12]: > 833 nM
- Ki [22]: > 300 nM
- Activity (MT4): Non-toxic
- Ki [17]: > 300 nM
- IC95 [18]: > 833 nM

Structure (SMILES): N#Cc1cc(Cl)cc(Oc2cc3c(cc2Cl)ncn3Cc2n[nH]c3ncccc23)c1
- Ki [21]: > 100 nM
- IC95 [12]: 693 nM
- Ki [22]: > 100 nM
- IC95 [14]: 732 nM
- Activity (MT4): Non-toxic
- Ki [17]: 114 nM

Structure (SMILES): N#Cc1cc(Cl)cc(Oc2cc(OCc3n[nH]c4ncccc34)ccc2Cl)c1
- solubility [24]: < 0.1 µg/mL
- AUC/dose (Rattus norvegicus): 0.1 µM·h
- AUC/dose (Canis familiaris [33]): 0.14 µM·h
- bioavailability [29]: 7.5%
- Ki [21]: 0.22 nM
- bioavailability [34]: 3%
- IC95 [12]: 10 nM
- Ki [22]: 0.23 nM
- IC95 [14]: 15 nM
- Activity (MT4): Non-toxic
- Ki [17]: 0.12 nM
- IC95 [18]: 52 nM
- IC95 [20]: 22 nM
